# Laboratory results taken from ChEMBL document CHEMBL1123985, “Oral absorption of cephalosporin antibiotics. 1. Synthesis, biological properties, and oral bioavailability of 7-(arylacetamido)-3-chloro cephalosporins in animals” (J Med Chem, 1988).
# Assays:
# [1] = Area under plasma concentration vs time curve observed in Rhesus monkeys after, iv administration of single 30 mg/kg dose; type: ADME, organism-based, Macaca mulatta; set-up: dose 30 mg/kg, route intravenous; details: rhesus monkey
# In short: (§1)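 Rhesus monkeys, adult males, six animals per compound, each given drug orally and iv; fasted overnight. Single 30 mg/kg solution doses, by nasogastric tube (in water) or saphenous vein (in isotonic lactated Ringer). Plasma sampled at intervals, frozen at -70 °C, antibacterial activity by microbiological assay. AUC in μg min/mL; oral bioavailability from oral vs iv AUC.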
# [2] = Area under plasma concentration vs time curve observed in Rhesus monkeys after oral administration of single 30 mg/kg dose; type: ADME, organism-based, Macaca mulatta; set-up: dose 30 mg/kg, route oral; details: rhesus monkey; in short: as §1
# Canis familiaris [3] = test: Area under plasma concentration vs time curve observed in female mongrel dogs after, iv administration of single 15 mg/kg dose; type: ADME, organism-based, Canis lupus familiaris; set-up: dose 15 mg/kg, route intravenous; details: dog, in vivo
# In short: (§2)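 Six female mongrel dogs (14-23 kg) fasted overnight, bladder catheterized; single 15 mg/kg solution doses by stomach tube (in water, total 500 mL) or cephalic vein (saline or pH 6.0 NaCl/phosphate/acetate buffer). Plasma sampled at intervals; activity by disk-plate agar diffusion against E. coli MB 3804, standards in dog serum or buffer. AUC μg min/mL, mean ± SEM; BA from iv vs po AUC and urinary recovery.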
# Canis familiaris [4] = test: Area under plasma concentration vs time curve observed in female mongrel dogs after, oral administration of single 15 mg/kg dose; type: ADME, organism-based, Canis lupus familiaris; set-up: dose 15 mg/kg, route oral; details: dog, in vivo; in short: as §2
# [5] = Oral bioavailability in mouse; type: ADME, organism-based; details: in vivo
# In short: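 Male Cox mice given water and liquid diet overnight; 20 mg/kg in saline (2 mg/mL) sc or orally; urine from collection cages plus bladder contents over 2 h; activity by agar well assay with Bacillus subtilis ATCC 6633. Bioavailability from percent dose excreted in urine after oral vs parenteral dosing.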
# [6] = Oral bioavailability in Rhesus monkey; type: ADME, organism-based, Macaca mulatta; details: in vivo; in short: as §1
# [7] = Oral bioavailability in dog (female mongrel); type: ADME, organism-based, Canis lupus familiaris; details: in vivo; in short: as §2
# [8] = dose in urine (24-h urine excretion) in female mongrel dogs after, oral administration of single 15 mg/kg dose; type: ADME, organism-based, Canis lupus familiaris; set-up: dose 15 mg/kg, route oral; details: dog
# In short: (§3)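 Female mongrel dogs (n=6), bladder catheter; urine collected at intervals after single 15 mg/kg iv or oral solution dose, frozen; antibiotic activity by disk-plate agar diffusion against E. coli MB 3804 with standards in pH 6.0 buffer; percent of dose recovered in urine.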
# [9] = dose in urine (24-h urine excretion) in female mongrel dogs after, iv administration of single 15 mg/kg dose; type: ADME, organism-based, Canis lupus familiaris; set-up: dose 15 mg/kg, route intravenous; details: dog; in short: as §3
# Escherichia coli = test: Minimum inhibitory concentration against EC14 strain Escherichia coli; type: functional
# Klebsiella aerogenes = test: Minimum inhibitory concentration against EB17 strain of Enterobacter aerogenes; type: functional
# Klebsiella pneumoniae = test: Minimum inhibitory concentration against X68 strain of Klebsiella pneumoniae; type: functional
# Mus musculus [10] = test: Efficacy against mouse infected ip with C203 strain of Streptococcus pyogenes, administered po to 19-21-g random sex ICR mice at 1 hr and 5 hr; type: functional
# In short: (§4)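 ICR mice, random sex, 19-21 g, challenged ip with 50-500 LC50 from a frozen organism pool; compound given sc or po at 1 and 5 h after challenge, five 2-fold dose levels, eight mice per level; ED50 derived.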
# Mus musculus [11] = test: Efficacy against mouse infected ip with C203 strain of Streptococcus pyogenes, administered sc to 19-21-g random sex ICR mice at 1 hr and 5 hr; type: functional; in short: as §4
# Mus musculus [12] = test: Efficacy against mouse infected ip with park strain of Streptococcus pneumoniae administered po to 19-21-g random sex ICR mice at 1 hr and 5 hr; type: functional; in short: as §4
# Mus musculus [13] = test: Efficacy against mouse infected ip with park strain of Streptococcus pneumoniae administered sc to 19-21-g random sex ICR mice at 1 hr and 5 hr; type: functional; in short: as §4
# Mus musculus [14] = test: Efficacy against mouse infected ip with 3055 strain of Staphylococcus aureus, administered po to 19-21-g random sex ICR mice at 1 hr and 5 hr; type: functional; in short: as §4
# Mus musculus [15] = test: Efficacy against mouse infected ip with 3055 strain of Staphylococcus aureus, administered sc to 19-21-g random sex ICR mice at 1 hr and 5 hr; type: functional; in short: as §4
# Salmonella = test: Minimum inhibitory concentration against X514 strain of Salmonella; type: functional
# [16] = Minimum inhibitory concentration against N9 strain of Shigella sonnei; type: functional
# [17] = test system: Staphylococcus epidermidis; test: Minimum inhibitory concentration against 222 strain of Staphylococcus epidermidis; type: functional
# [18] = test system: Staphylococcus epidermidis; test: Minimum inhibitory concentration against Epil strain of Staphylococcus epidermidis; type: functional
# Staphylococcus aureus [19] = test: Minimum inhibitory concentration against S13E strain of Staphylococcus aureus; type: functional
# Staphylococcus aureus [20] = test: Minimum inhibitory concentration against V41 strain of Staphylococcus aureus; type: functional
# Staphylococcus aureus [21] = test: Minimum inhibitory concentration against X1.1 strain of Staphylococcus aureus; type: functional
# Streptococcus pyogenes [22] = test: Minimum inhibitory concentration against Streptococcus pyogenes C203; type: functional
# Haemophilus influenzae [23] = test: Minimum inhibitory concentration against sens CL strain of Haemophilus influenzae; type: functional
# Haemophilus influenzae [24] = test: Minimum inhibitory concentration against res 76 strain of Haemophilus influenzae; type: functional
# Streptococcus pneumoniae [25] = test: Minimum inhibitory concentration against Park strain of Streptococcus pneumoniae; type: functional
# Staphylococcus aureus [26] = test: Minimum inhibitory concentration against 3055 strain of Staphylococcus aureus
# Streptococcus pyogenes [27] = test: Minimum inhibitory concentration against C203 strain of Streptococcus pyogenes
# Streptococcus pneumoniae [28] = test: Minimum inhibitory concentration against park strain of Streptococcus pneumoniae
structure (smiles),measurement,setting,value
O=C(Cc1csc2ccccc12)N[C@@H]1C(=O)N2C(C(=O)O)=C(Cl)CS[C@H]12,AUC,[1],86.8 µg·h/mL
same,AUC,[2],1.17 µg·h/mL
same,AUC,Canis familiaris [3],29.3 µg·h/mL
same,AUC,Canis familiaris [4],< 0.8 µg·h/mL
same,bioavailability,[5],47%
same,bioavailability,[6],1.3%
same,bioavailability,[7],< 3%
same,dose excreted,[8],1.5%
same,dose excreted,[9],20%
same,MIC,Escherichia coli,64 mg/L
same,MIC,Klebsiella aerogenes,> 128 mg/L
same,MIC,Klebsiella pneumoniae,128 mg/L
same,ED50,Mus musculus [10],5.5 mg/kg
same,ED50,Mus musculus [11],3.8 mg/kg
same,ED50,Mus musculus [12],36.2 mg/kg
same,ED50,Mus musculus [13],14.8 mg/kg
same,ED50,Mus musculus [14],1.51 mg/kg
same,ED50,Mus musculus [15],0.62 mg/kg
same,MIC,Salmonella,128 mg/L
same,MIC,[16],128 mg/L
same,MIC,[17],0.25 mg/L
same,MIC,[18],1 mg/L
same,MIC,Staphylococcus aureus [19],8 mg/L
same,MIC,Staphylococcus aureus [20],8 mg/L
same,MIC,Staphylococcus aureus [21],0.125 mg/L
same,MIC,Streptococcus pyogenes [22],0.06 mg/L
same,MIC,Haemophilus influenzae [23],1 mg/L
same,MIC,Haemophilus influenzae [24],0.25 mg/L
same,MIC,Streptococcus pneumoniae [25],0.125 mg/L
same,MIC,Staphylococcus aureus [26],0.25 mg/L
same,MIC,Streptococcus pyogenes [27],0.06 mg/L
same,MIC,Streptococcus pneumoniae [28],0.06 mg/L
